This is a sample that favours compounds with a hit; in the whole collection about 8.2% have one here.
D1 allo mod: D1 dopamine receptor (human) allosteric modulation. 5.9% of 58,000 active. P21728. HEK293 D1, CRE-luciferase, dopamine EC30 potentiation; actives deviate in either direction. AID 641. B-score at 10 µM;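 active means luminescence count or its row- and column-corrected plate score outside the 99.7% band of the plate's sample wells, on either side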
RORA act: RORA (human) activation. P35398. 1.5% of 65,000 active. CHO-K1 Gal4-RORA LBD luciferase reporter, luminescence; percent increase over mock-subtracted basal signal. activation, % at 10 µM;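 active means activation above the mean of all tested compounds plus 3 SD, cut at about 49% in these data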;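 further: 0% = DMSO-treated RORA cells and 100% = added signal equal to DMSO minus mock-transfected cells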
Target sequence (P35398 whole entry, looked up, the tested form may be a part): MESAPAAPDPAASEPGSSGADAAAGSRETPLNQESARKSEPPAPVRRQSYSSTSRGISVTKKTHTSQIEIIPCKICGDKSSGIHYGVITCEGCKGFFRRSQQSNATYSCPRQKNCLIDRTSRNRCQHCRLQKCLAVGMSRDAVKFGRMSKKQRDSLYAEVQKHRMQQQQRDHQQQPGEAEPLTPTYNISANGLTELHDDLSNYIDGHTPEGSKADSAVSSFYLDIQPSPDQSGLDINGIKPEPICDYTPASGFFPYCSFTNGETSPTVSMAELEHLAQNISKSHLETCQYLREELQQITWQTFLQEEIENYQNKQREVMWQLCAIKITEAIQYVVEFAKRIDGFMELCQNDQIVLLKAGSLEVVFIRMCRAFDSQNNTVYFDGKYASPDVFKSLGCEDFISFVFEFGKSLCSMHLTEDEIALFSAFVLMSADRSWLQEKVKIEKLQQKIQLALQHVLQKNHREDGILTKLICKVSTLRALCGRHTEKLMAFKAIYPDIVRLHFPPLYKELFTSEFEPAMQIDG
SF1 activator: activators of human nuclear receptor SF-1; CHO-K1 Gal4-SF-1 LBD luciferase reporter; % increase over DMSO SF-1-specific signal; activation, % at 10 µM; 1.9% of 65,000 active; Q13285;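 active means activation above the mean activation of all tested compounds plus 3 SD, cut at about 50% in these data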
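Test system: transient Gal4-SF-1 LBD reporter, CHO-K1; Amount: 4,000 CHO-K1 cells per well; Doses: 10 µM only; Timing: compound exposure 20 h at 37 °C; Signal: luciferase light emission; Read-out basis: percent activation relative to DMSO median and mock-transfected background; Control set: DMSO negative control and −SF1 background wells; Replicates: one test per compound.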
M1 agonist: activates the M1 muscarinic receptor | 3% of 64,000 active | CHO-M1 cells, Fluo-4 calcium fluorescence, agonist mode; hits give high values | B-score at 10 µM | AID 626;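 active means fluorescence rise, raw or as B-score row- and column-corrected plate score, outside the 99.7% band of its plate's samples, either direction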
HePTP inh: inhibitors of human HePTP phosphatase | P35236 | recombinant HePTP phosphatase activity, OD absorbance | inhibition, % at 20 µM | 0.64% of 110,000 active | AID 521; in the data active means inhibition above about 50%;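 further: plate controls were vehicle for no effect and reference inhibitor for full effect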
M1 antag: blocks the rat M1 muscarinic receptor response to acetylcholine; P08482; B-score at 10 µM; CHO-M1 cells, Fluo-4 calcium, ACh EC80 antagonist mode; hits give low values; AID 628; 3.4% of 64,000 active;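 active means calcium fluorescence response, raw or row-and-column corrected B-score, differing from the plate sample mean either way at a set confidence level, mostly lower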
M1 antag conf: confirmation of rat M1 muscarinic receptor antagonists; shares compounds with M1 antag; CHO-M1 cells, Fluo-4 calcium, ACh EC80 antagonism; hits give low values; calcium response (max-min fluorescence) at 10 µM; 43% of 1,700 active;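 active means calcium response below the same-plate mean of wells given acetylcholine alone at its 80%-effect dose, minus 3 SD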;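 further: raw fluorescence intensity difference in arbitrary instrument units and not normalized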
mGluR4 antag: selectivity test for M1 antagonists: human mGluR4 receptor | shares compounds with M1 antag | fluorescence response (max-min) at 10 µM | 0.9% of 1,700 active | CHO-mGluR4 calcium flux, Fluo-4 fluorescence, glutamate EC80; hits give low values;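 active means fluorescence response below the plate's average for near-maximal glutamate wells, less 3 SD of those wells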;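 further: raw unnormalized fluorescence span taken in the window right after glutamate addition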
Numbers without * were called inactive; nt = no result shown.

SMILES	D1 allo mod	RORA act	SF1 activator	M1 agonist	HePTP inh	M1 antag	M1 antag conf	mGluR4 antag
C=CCc1cccc2cc(C(=O)Nc3ccc(Cl)c(Cl)c3)c(=O)oc12	nt	nt	nt	nt	2	nt	nt	nt
Cc1ccc(C2C3=C(CCCC3=O)Nc3[nH]c(=S)[nH]c(=O)c32)cc1 (stereo not drawn)	nt	6	1	-0.47	-4	-0.0077	nt	nt
CC(C)OC(=O)CSc1nnc(-c2ccc(O)cc2)n1Cc1ccccc1	0.22	-9	12	0.0028	11	-3.3*	648	237
COc1ccc(N(CC(=O)N/N=C/c2cc(Br)c(C)o2)S(=O)(=O)c2ccccc2[N+](=O)[O-])c(OC)c1	nt	nt	nt	nt	10	nt	nt	nt
O=C(COn1nnc2ccccc21)NCC1CCCCC1	0.58	0	3	0.074	2	-3*	614	245
CCOC(=O)N1CCN(C(=O)c2oc3ccc(S(=O)(=O)N4CCCCCC4)cc3c2C)CC1	-0.74	14	8	-0.15	10	-2*	598	236
O=C(CSc1ncn[nH]1)Nc1cccc(C(F)(F)F)c1	nt	nt	nt	nt	-9	nt	nt	nt
CC1CCCCN1CCNC(=O)C1CC(=O)N(c2ccc(F)c(Cl)c2)C1 (stereo not drawn)	-1.6	9	19	0.081	2	-1.6*	440	168
Cc1ccc(C2C=C(c3ccc4c(c3)OCO4)Nc3ncnn32)cc1 (stereo not drawn)	0.64	4	2	-1.4	0	-1.2	nt	nt
CCOC(=O)c1oc2ccc(CNCCO)c(Cl)c2c1C	-0.69	19	66*	-0.76	10	-1.9*	519*	212
COc1cc(C(=O)Nc2nc(N)n(-c3ccccc3)n2)cc(OC)c1OC	-0.73	20	15	-0.34	-6	0.49	nt	nt
CCOC(=O)c1sc(NC(=O)C2COc3ccccc3O2)c(C(=O)OCC)c1C (stereo not drawn)	nt	nt	nt	nt	4	nt	nt	nt
COC(=O)C1=NN(C(=O)C(C)C)C(O)(c2ccccc2)C1 (stereo not drawn)	nt	nt	nt	nt	1	nt	nt	nt
COc1ccc(CNC(=O)/C=C/c2ccccc2)cc1	nt	nt	nt	nt	7	nt	nt	nt
O=S(=O)(c1cccs1)N1CCN(c2ncccn2)CC1	1.7	-3	9	0.71	1	0.55	nt	nt
CCOc1ccc(NC(=O)CN2CCN(CC(=O)Nc3ccc(C(=O)OC)cc3)CC2)cc1	-0.14	-18	10	0.054	5	-0.064	nt	nt
COC(=O)c1cc2ccsc2n1Cc1nc(-c2ccc(OC)cc2)oc1C	0.35	-25	0	-0.95	4	-5.5*	474*	240
CCN(CC)CCNC(=O)c1sc2nc(-c3ccccc3)cn2c1C	nt	10	11	0.028	-7	-0.79*	345*	212
OCC1CCCN(Cc2ccc(-c3ccccc3)cc2)C1 (stereo not drawn)	-0.77	11	3	-0.29	10	-2.9*	392*	263
N=c1sccn1CC(=O)NCCc1ccc(Cl)cc1	-1.4	-4	4	-0.49	-2	-4.7*	408*	246
C=CCSc1nc2ccccc2n1CC(=C)Br	nt	nt	nt	nt	-3	nt	nt	nt
COc1ccc(C(=O)CSc2nnc(Cn3cnc4ccccc43)o2)cc1	-1.5	-14	-33	2	9	-2.2*	532*	253
O=C1C=C(c2ccccc2)CC(c2ccccc2)C1n1nnc2ccccc21 (stereo not drawn)	nt	nt	nt	nt	-14	nt	nt	nt
CC(C)CC(=O)N1CCN(C(=O)c2cccc(F)c2)CC1	1	-21	-10	0.83	2	-2.2*	622	246
COc1ccc(/C=N/N=C(N)N)cc1	nt	nt	nt	nt	6	nt	nt	nt
SMILES	D1 allo mod	RORA act	SF1 activator	M1 agonist	HePTP inh	M1 antag	M1 antag conf	mGluR4 antag
Cc1ccc2nc3c(cc(C#N)c(=O)n3CCN3CCOCC3)c(=O)n2c1	-1.5	-3	-1	nt	-2	nt	nt	nt
COCCSc1nc2sc3c(c2c(=O)n1-c1ccccc1)CCN(C)C3	nt	-5	-18	-0.84	5	-3*	519	231
CCCc1[nH]nc2c1C(Cc1ccccc1)C(C#N)=C(N)O2 (stereo not drawn)	0.0066	-19	4	0.3	5	-2.2*	642	239
O=C1CC(C(=O)Nc2ccc(Br)cc2)C2(CCCC2)O1 (stereo not drawn)	-0.26	16	16	0.44	6	-1.1	nt	nt
Cn1c(=O)n(CCOc2ccccc2Cl)c2ccccc21	0.19	37	71*	1.1	-4	-3.5*	392*	214
c1ccc2c(c1)nc(CN1CCOCC1)n1c3ccccc3nc21	nt	-2	8	4.2	5	0.031	nt	nt
Cn1c(-c2ccc3c(c2)OCO3)cnc1NC(=O)CCC(=O)NCCc1ccccc1	-1	-24	3	-0.17	5	0.56	nt	nt
O=C1c2ccccc2NC(c2ccc3c(c2)OCO3)N1O (stereo not drawn)	-0.57	10	18	0.41	12	-0.012	nt	nt
COc1ccc2[nH]cc(C3N4CC5(C)CN3CC(C)(C4)C5=O)c2c1 (stereo not drawn)	1.7	2	11	0.9	nt	-0.52	nt	nt
C=CCN1C(=O)C(Cc2cccc(C)c2)SC1=Nc1ccc(C(=O)O)cc1 (stereo not drawn)	nt	nt	nt	nt	-24	nt	nt	nt
Cc1ccc2nc(C(F)OC(F)(F)F)[nH]c2c1 (stereo not drawn)	-1	-7	-10	0.15	7	1.8	nt	nt
CCOc1ccc(C=NCC2(c3ccccc3)CCCC2)cc1OC	nt	nt	nt	nt	-5	nt	nt	nt
COc1ccc2c(c1OC)C(=O)OC2Nc1ccccc1Br (stereo not drawn)	nt	nt	nt	nt	-7	nt	nt	nt
N#CC1=C(N)SC(N)=C(C#N)C1CCc1ccccc1	-2.5	-18	-21	1.2	1	-4.6*	683	260
Cc1ccc2cc3c(nc2c1)N(Cc1ccco1)CC3	0.4	1	-1	-0.67	10	-1.3*	319*	194
COc1ccc(CCNC(=O)C2CC2(c2ccccc2)c2ccccc2)cc1OC (stereo not drawn)	nt	nt	nt	nt	-12	nt	nt	nt
COc1ccccc1Nc1nc(N)nc(CN2CCOCC2)n1	0.58	-3	-11	1.5	2	1.2	nt	nt
CCN(CC(=O)NC1CCCCC1)S(=O)(=O)c1ccc(Cl)cc1	-1.4	-17	3	-0.44	7	-3.2*	680	228
O=C(O)c1ccc2c(c1)C(=O)N(c1ccc(NC(=O)c3ccc(Cl)cc3Cl)c(Cl)c1)C2=O	nt	nt	nt	nt	4	nt	nt	nt
Cc1ccc(C2C(C(=O)c3cc4ccccc4o3)=C(O)C(=O)N2CCN2CCOCC2)o1 (stereo not drawn)	0.087	40	21	-0.54	7	-6.8*	665	241
CCc1cc2c(=O)c(-c3cnn(-c4ccccc4)c3)coc2c(CN2CCOCC2)c1O	0.063	-16	-9	0.75	8	-4.2*	528	193
O=C(Nc1cccc(Cl)c1)NC1CCCCC1	0.1	54*	59*	-1.8	3	-2.2*	630	223

High-throughput results as filed in PubChem.
